Screens (PubChem BioAssay)
NPY-Y2 antag = NPY-Y2 (human) receptor antagonism; P49146; NPY-Y2 expressing cells, antagonist mode; inhibition, % at 2.7 µM; 140,000 compounds, 0.99% hits; in the data active = inhibition above about 17%
Target sequence (P49146 whole entry, looked up): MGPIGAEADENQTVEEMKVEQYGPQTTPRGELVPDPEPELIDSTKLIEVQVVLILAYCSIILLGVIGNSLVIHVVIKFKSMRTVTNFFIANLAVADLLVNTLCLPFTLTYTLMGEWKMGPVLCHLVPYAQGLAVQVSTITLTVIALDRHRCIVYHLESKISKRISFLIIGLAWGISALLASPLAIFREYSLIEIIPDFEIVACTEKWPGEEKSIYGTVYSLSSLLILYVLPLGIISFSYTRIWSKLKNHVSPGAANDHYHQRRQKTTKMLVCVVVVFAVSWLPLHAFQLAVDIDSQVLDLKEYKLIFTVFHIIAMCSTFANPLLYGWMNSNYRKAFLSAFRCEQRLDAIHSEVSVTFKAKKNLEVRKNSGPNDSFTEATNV
NPY-Y2 PAM-ag = potentiators or agonists of human neuropeptide Y receptor Y2 | cells expressing NPY-Y2, potentiator/agonist read-out | activation, % at 3.6 µM | 220,000 compounds, 0.45% hits | AID 1359; in the data active = activation above about 27%;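 also: cells stimulated with NPY near EC25 plus isoproterenol at EC100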
NPY-Y1 antag = NPY-Y1 (human) receptor antagonism; 200,000 compounds, 1% hits; P25929; HEK293-CNG Y1 cells, membrane potential fluorescence; NPY at EC95, then isoproterenol; inhibition, % at 3.6 µM;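 active = inhibition above the campaign mean inhibition of all tested compounds plus 3 SD, cut at about 20% in these data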
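Material: HEK293 Y1/CNG channel cell line | Also added: NPY (25 nM), isoproterenol (1 µM), Ro 20-1724 (25 µM) | Compound: One concentration, 3.6 µM, in 0.4% DMSO | Schedule: 3 h dye uptake, 1 h room-temperature compound, 45 min post-isoproterenol | Signal: Membrane-potential fluorescent dye readout | Read-out: % inhibition of NPY effect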
NPY1 pot ag = human NPY-Y1 potentiation or agonism, primary screen | activation, % at 3.6 µM | NPY-Y1 expressing cells, potentiator/agonist activation | 220,000 compounds, 0.37% hits | P25929; in the data active = activation above about 33%, passing the limit was not always enough;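 also: cells stimulated with NPY at EC10 then isoproterenol at EC100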
KCC2 mod = modulates chloride dependent transport by human KCC2; 190,000 compounds, 2.2% hits; Q9H2X9; KCC2 cells, thallium flux FluoZin-2 fluorescence; B-score of Tl+ flux slope (higher = more flux/activation; lower = inhibition) at 10 µM;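 active = thallium flux slope and its plate-corrected score both differing from the plate sample mean at a set confidence after two filtering rounds, in either direction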;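 also: slope of fluorescence scaled to starting intensity during 10 to 20 s after thallium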
Furin inh = inhibitors of human furin; P09958; purified furin, fluorogenic substrate cleavage; inhibition, % at 20 µM or 30 µM; 220,000 compounds, 0.061% hits; in the data active = inhibition above about 25%
KCC2 secondary = confirmation of human KCC2 transport modulators; normalised thallium flux (F/F0 slope) at 10 µM; 3,700 compounds, 15% hits; AID 1713; HEK293-KCC2, thallium flux, FluoZin2 fluorescence; hits give high values; shares compounds with KCC2 mod;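 active = thallium flux slope above the same plate's solvent-only control mean plus 3 SD; inconclusive = the two replicate wells disagree; inactive = no significant difference from solvent-only control wells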
KCC2 bumet counter = bumetanide-insensitive thallium flux in KCC2 cells with ouabain, counter-screen | shares compounds with KCC2 mod | HEK293-KCC2 + bumetanide/ouabain, thallium flux FluoZin2; hits give high values | normalized thallium flux at 10 µM | 3,700 compounds, 49% hits | AID 1714;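 active = thallium entry rate above the same plate's blocked-transporter control wells by more than 3 SD; inconclusive = the two repeat wells disagree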;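 also: raw slope of fluorescence over initial fluorescence between 10 and 20 s after thallium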
KCC2 sec2 = confirmation of human KCC2 transport modulators; shares compounds with KCC2 mod; HEK293-KCC2, thallium flux FluoZin2 fluorescence; actives lie on both sides; F/F0 rise rate, 10–20 s post-thallium; normalized thallium flux at 10 µM; 3,700 compounds, 23% hits; AID 1715;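 active = thallium flux slope more than 3 SD above or below the plate's solvent-only control mean, mostly below; inconclusive = the two repeat wells disagreed; inactive = no significant shift from solvent-only controls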
HEK counter1 = acts in parental HEK cells, KCC2 counter-screen; shares compounds with KCC2 mod; HEK293 parental cells, thallium flux FluoZin2, ouabain; baseline-ratio fluorescence slope, 10–20 s after thallium; thallium flux rate (normalised fluorescence) at 10 µM; 3,700 compounds, 46% hits; AID 1716;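 active = thallium flux rate significantly above the same plate's solvent-only control wells, beyond their mean plus 3 SD; inconclusive = the two replicate wells gave conflicting results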
KCC2 ouabain = confirmation of human KCC2 modulators with ouabain; raw Tl+ flux slope (below DMSO = inhibition, above = activation) at 10 µM; AID 1717; 3,700 compounds, 48% hits; HEK293-KCC2, thallium flux FluoZin2 fluorescence; bidirectional: low = inhibitor, high = activator; shares compounds with KCC2 mod;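 active = thallium flux slope beyond 3 SD from same-plate DMSO control mean in most replicates, usually higher, sometimes lower; inconclusive = repeat tests gave conflicting results; inactive = no significant difference from controls in most replicates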;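 also: slope of initial-normalized fluorescence between seconds 10 and 20 after thallium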
HEK293 Tl flux2 = counter-screen for KCC2 modulators: effect in parental HEK293 cells | shares compounds with KCC2 mod | thallium flux FluoZin-2 fluorescence slope | thallium flux slope at 10 µM | 3,700 compounds, 33% hits;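 active = thallium flux slope above the same plate's solvent-control mean plus 3 SD in both duplicate wells; inconclusive = duplicate wells that disagreed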;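 also: run without ouabain in cells lacking the KCC2 cotransporter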
Hits are given with their value; n = inactive; u = inconclusive; x = no result given. An excerpt weighted towards active compounds, which were near 3.7% of everything screened.

SMILES | NPY-Y2 antag | NPY-Y2 PAM-ag | NPY-Y1 antag | NPY1 pot ag | KCC2 mod | Furin inh | KCC2 secondary | KCC2 bumet counter | KCC2 sec2 | HEK counter1 | KCC2 ouabain | HEK293 Tl flux2
CN(C)c1ccc(/C=C/c2ccc3c4ccccc4ccc3[n+]2-c2ccccc2)cc1 | x | 58 | n | n | -3.2 | n | n | n | 0.024 | u | 0.014 | n
CCc1cc2c(SCc3nc4sc(C(C)=O)c(C)c4c(=O)[nH]3)ncnc2s1 | x | n | x | n | 43 | n | u | 0.056 | 0.052 | 0.043 | 0.053 | 0.04
Cn1cccc1/C=N/NC(=O)c1cccnc1 | n | n | n | n | 3 | n | n | n | n | n | n | n
Cc1cc(Oc2ccc(=O)n(C)n2)nc(SCCOc2ccccc2)n1 | x | n | x | n | n | n | x | x | x | x | x | x
CCCc1nc2ccccc2c(=O)n1-c1ccc(C(=O)OCC)cc1 | x | n | n | n | n | n | x | x | x | x | x | x
CCc1nc2ccccc2n1CCC(C)C | n | n | n | n | n | n | x | x | x | x | x | x
COc1ccc(C2CC3(CC(C)(C)NC(SC)=N3)Oc3cc(O)cc(C)c32)cc1 (stereo unspecified) | n | n | n | n | n | n | x | x | x | x | x | x
Nc1c(C(=O)c2ccccc2)sc2nsc(SCCN3CCCC3)c12 | x | n | x | n | 4.2 | n | 0.006 | n | n | n | 0.014 | n
CCn1c(-c2ccccc2)c(C(=O)CCl)c2ccccc21 | x | n | n | n | -4.3 | n | n | 0.0028 | n | 0.0049 | 0.017 | 0.008
O=C(/C=C/c1cccc(Cl)c1)NCCN1CCOCC1 | n | n | n | n | n | n | x | x | x | x | x | x
S=c1[nH]nc(-c2ccc3ccccc3n2)n1-c1cc(Cl)cc(Cl)c1 | n | n | n | n | 22 | n | 0.021 | 0.054 | n | 0.039 | 0.051 | 0.013
Cc1ccc(NC(=O)COC(=O)c2ccccc2-c2nc3ccccc3s2)c(C)c1 | n | n | n | n | n | n | x | x | x | x | x | x
C(=C\c1ccccc1)/CN1CCN(Cc2ccc3c(c2)OCCO3)CC1 | n | n | n | n | 3.4 | n | n | n | n | n | n | n
Fc1ccccc1COc1ccc(Br)cc1CNCC1CCCO1 (stereo unspecified) | x | n | n | n | n | n | x | x | x | x | x | x
COc1ccc(S(=O)(=O)NCCSCc2ccco2)cc1 | n | n | n | n | x | n | x | x | x | x | x | x
CCS(=O)(=O)N1CCCC(C(=O)N2CCc3ccccc3C2)C1 (stereo unspecified) | n | n | n | n | x | n | x | x | x | x | x | x
CCCCC(CCC(=O)O)(C(=O)OCC)c1csc(Nc2ccc(OCC)cc2)n1 (stereo unspecified) | x | n | x | n | n | n | x | x | x | x | x | x
O=C(CSc1nnc(SCc2cccc3ccccc23)s1)c1ccc2c(c1)OCO2 | n | n | n | n | x | n | u | 0.028 | 0.04 | 0.034 | 0.032 | 0.035
CC(C)C(O)(C#CCN1CCCCCC1)c1ccccc1 (stereo unspecified) | x | n | n | n | n | n | x | x | x | x | x | x
Cc1c(C(=O)O)sc(=S)n1CCOc1ccccc1 | n | n | n | n | x | n | n | n | 0.024 | n | 0.015 | n
